Active and inactive are the calls of the source. The calls are words filed in the database; no cut-off is given here.
Each compound was assayed against T1, Orexin receptor type 2 (Homo sapiens, UniProt O43614) (assay: Antagonist activity at human OX2 receptor expressed in HEK293 cells assessed as inhibition of human orexin-A-stimulated calcium release by FLIPR assay). Settings: read-out: IC50.
T1 sequence (O43614 whole entry): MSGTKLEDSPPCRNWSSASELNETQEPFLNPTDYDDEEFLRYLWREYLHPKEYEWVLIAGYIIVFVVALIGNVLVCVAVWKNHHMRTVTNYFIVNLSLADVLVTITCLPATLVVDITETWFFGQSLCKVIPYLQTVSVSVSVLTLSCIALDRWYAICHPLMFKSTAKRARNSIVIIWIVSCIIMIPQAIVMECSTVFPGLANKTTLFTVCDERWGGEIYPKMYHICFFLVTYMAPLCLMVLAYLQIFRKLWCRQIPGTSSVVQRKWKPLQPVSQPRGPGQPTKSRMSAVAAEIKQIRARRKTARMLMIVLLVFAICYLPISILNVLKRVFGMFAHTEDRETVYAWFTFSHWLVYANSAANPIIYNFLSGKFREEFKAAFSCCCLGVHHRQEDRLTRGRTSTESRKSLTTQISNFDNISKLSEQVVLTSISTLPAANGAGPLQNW
Format: functional, cell-based
Procedure, shortened: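 HEK293/OX2-R cells, 20,000/well, were grown 24 h at 37 °C. They were loaded with Calcium 3 no-wash dye in HBSS/20 mM HEPES pH 7.5/BSA with 2.5 mM probenecid final, for 30 min at 37 °C, then 30-90 min at room temperature. FLIPR fluorescence was read for 125 s.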
COc1ccc(OCCN(CC(=O)NCc2ccccc2)Cc2ccc(F)c(F)c2)cc1OC was tested, and the IC50 was less than 30 nM.
COc1ccc(OCCN(CC(=O)NCc2ccccc2)Cc2ccc(F)cc2)cc1OC was tested, and the IC50 was less than 30 nM.
Compound COc1ccc(OCCN(CC(=O)NCc2ccccc2)Cc2ccccc2)cc1OC has an IC50 of less than 30 nM.

Same assay, conditions: read-out: pIC50 (converted)
For COc1ccc(OCCN(CC(=O)NCC(C)C)Cc2ccc(F)cc2)cc1OC, the IC50 was 562 nM.
COc1ccc(OCCCN(CC(=O)NCc2ccccc2)Cc2ccccc2)cc1OC was tested, and the IC50 was 51.3 nM.
COc1ccc(OCCN(CC(=O)NCc2ccccc2Cl)Cc2cccs2)cc1OC showed an IC50 of 195 nM.
Work on COc1ccc(OCCN(CC(=O)NCC(C)C)Cc2cccs2)cc1OC yielded an IC50 of 324 nM.
In the case of COc1ccc(OCCN(CC(=O)NCc2ccccc2Cl)Cc2ccc(F)cc2)cc1OC, the IC50 is reported as 138 nM.
COc1ccc(OCCN(CC(=O)NCc2ccccc2)Cc2ccc(F)c(F)c2)cc1OC showed an IC50 of 18.6 nM.
Work on COc1ccc(OCCN(CC(=O)NCC(C)C)Cc2ccc(F)c(F)c2)cc1OC yielded an IC50 of 229 nM.
For COc1ccc(OCCCN(CC(=O)NCc2ccccc2)Cc2cccs2)cc1OC, the IC50 was 132 nM.
COc1ccc(OCCCN(CC(=O)NCc2ccccc2)Cc2ccc(F)c(F)c2)cc1OC was tested, and the IC50 was 107 nM.
Work on COc1ccc(OCCN(CC(=O)NCc2ccccc2Cl)Cc2ccc(F)c(F)c2)cc1OC yielded an IC50 of 81.3 nM.
COc1ccc(OCCN(CC(=O)NCc2ccccc2)Cc2ccc(F)cc2)cc1OC showed an IC50 of 19.5 nM.
Work on COc1ccc(OCCN(CC(=O)NCc2ccccc2Cl)Cc2ccccc2)cc1OC yielded an IC50 of 151 nM.
In the case of COc1ccc(OCCN(CC(=O)NCc2ccccc2)Cc2ccccc2)cc1OC, the IC50 is reported as 25.1 nM.
In the case of COc1ccc(OCCN(CC(=O)NCc2ccccc2)Cc2cccs2)cc1OC, the IC50 is reported as 110 nM.
Compound COc1ccc(OCCN(CC(=O)NCC(C)C)Cc2ccccc2)cc1OC has an IC50 of 302 nM.

Each compound was assayed against T2, Orexin receptor type 2 (Homo sapiens) (UniProt O43614) (assay: Agonist activity at human OX2 receptor expressed in HEK293 cells assessed as effect on human orexin-A-stimulated calcium release by FLIPR assay). Settings: not given.
T2 sequence (whole entry): T1 sequence (O43614 whole entry)
Format: functional, cell-based
With COc1ccc(OCCN(CC(=O)NCC(C)C)Cc2ccc(F)cc2)cc1OC the Activity was “inactive”.
COc1ccc(OCCCN(CC(=O)NCc2ccccc2)Cc2ccccc2)cc1OC was tested, and the Activity was “inactive”.
For COc1ccc(OCCN(CC(=O)NCc2ccccc2Cl)Cc2cccs2)cc1OC, the Activity was “inactive”.
With COc1ccc(OCCN(CC(=O)NCC(C)C)Cc2cccs2)cc1OC the Activity was “inactive”.
With COc1ccc(OCCN(CC(=O)NCc2ccccc2Cl)Cc2ccc(F)cc2)cc1OC the Activity was “inactive”.
COc1ccc(OCCN(CC(=O)NCc2ccccc2)Cc2ccc(F)c(F)c2)cc1OC was tested, and the Activity was “inactive”.
For COc1ccc(OCCN(CC(=O)NCC(C)C)Cc2ccc(F)c(F)c2)cc1OC, the Activity was “inactive”.
With COc1ccc(OCCCN(CC(=O)NCc2ccccc2)Cc2cccs2)cc1OC the Activity was “inactive”.
For COc1ccc(OCCCN(CC(=O)NCc2ccccc2)Cc2ccc(F)c(F)c2)cc1OC, the Activity was “inactive”.
With COc1ccc(OCCN(CC(=O)NCc2ccccc2Cl)Cc2ccc(F)c(F)c2)cc1OC the Activity was “inactive”.
In the case of COc1ccc(OCCN(CC(=O)NCc2ccccc2)Cc2ccc(F)cc2)cc1OC, the Activity is reported as “inactive”.
In the case of COc1ccc(OCCN(CC(=O)NCc2ccccc2Cl)Cc2ccccc2)cc1OC, the Activity is reported as “inactive”.
In the case of COc1ccc(OCCN(CC(=O)NCc2ccccc2)Cc2ccccc2)cc1OC, the Activity is reported as “inactive”.
With COc1ccc(OCCN(CC(=O)NCc2ccccc2)Cc2cccs2)cc1OC the Activity was “inactive”.
COc1ccc(OCCN(CC(=O)NCC(C)C)Cc2ccccc2)cc1OC was tested, and the Activity was “inactive”.

From ChEMBL document CHEMBL1152230, “Synthesis of (3,4-dimethoxyphenoxy)alkylamino acetamides as orexin-2 receptor antagonists” (Bioorg Med Chem Lett, 2008)
